From article PMC9575405 (ACS infectious diseases, 2021)

Columns and labels:
[1] = test system: S. aureus ATCC 13709 (Smith); test: Mouse abscess infection model; type: in vivo; conditions: after 26 h; orally at 20 mg/kg
In short: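 Female CD-1 mice were infected s.c. in the right flank under anaesthesia with 0.25 mL inoculum (OD625 0.1 saline suspension from plate culture; target 1.0×10^6, actual 1.4×10^6 CFU/mouse) mixed with […] beads. From 2 h post-infection, test compounds were injected into the abscess (100 uL), repeated 12 h later; positive control was oral. Five per group; T=0 group sampled. Abscess CFU at 26 h; mean and SD.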

[2] = test system: S. aureus Smith; test: Mouse septicemia model; type: in vivo; conditions: 10 mg/kg i.v., five mice
In short: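 CD-1 female mice (18–20 g), acclimated 5 days, were infected i.p. with 0.5 ml of S. aureus (overnight liquid culture diluted 1:10, grown 5 h shaking) diluted in 5% hog gastric mucin, pH 7.4, to give ≥90% mortality within 48 h (1.6 × 10^6 CFU). Single slow i.v. bolus at 10 mL/kg 1 h post-infection. Five mice per treatment group; ten vehicle-dosed infection controls. Read-out: survival.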

**Q.** `CC(=O)NC[C@H]1CN(c2ccc(N3CCOCC3)c(F)c2)C(=O)O1` [linezolid] was tested. Which “increase in CFUs” value [1] did it give?
**A.** 1 log10

**Q.** Which survival [2] does the source give for `CN[C@H](CC(C)C)C(=O)N[C@H]1C(=O)N[C@@H](CC(N)=O)C(=O)N[C@H]2C(=O)N[C@H]3C(=O)N[C@H](C(=O)N[C@H](C(=O)O)c4cc(O)cc(O)c4-c4cc3ccc4O)[C@H](O)c3ccc(c(Cl)c3)Oc3cc2cc(c3O[C@@H]2O[C@H](CO)[C@@H](O)[C@H](O)[C@H]2O[C@H]2C[C@](C)(N)[C@H](O)[C@H](C)O2)Oc2ccc(cc2Cl)[C@H]1O` [vancomycin] here?
**A.** all five mice
